Drawing on the RNAGym collection of RNA variant scans (doi:10.1126/science.aae0568), this text covers yeast fitness for 167 variants.

Fewer inactive variants are shown than the library holds. Bounds are passed on as bounds.

B1: tRNA (parent)
chain: GUUCCGUUGGCGUAAUGGUAACGCGUCUCCCUCCUAAGGAGAAGACUGCGGGUUCGAGUCCCGUACGGAACG

In the data set the parent is B1. The data set can be described thus: yeast fitness relative to wild type (ratio to wild type); higher = fitter; tRNA-Arg(CCU), competitive growth, 37 C, YPD. Summed up: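 Variants of the tRNA-Arg(CCU) gene, chemically synthesised with a 3% per-site mutation rate at 69 sites, were placed at the native genomic locus in Saccharomyces cerevisiae. The pooled strains were competed in YPD at 37°C for 24 hours in six parallel replicates. Gene amplicons from the start population and from each end population were read by 100-nucleotide paired-end sequencing. Darwinian fitness relative to wild type came from changes in genotype frequencies; genotypes needed ≥ 100 starting reads, and estimates < 0.5 were set to 0.5.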
Regarding A14U C24U G48C, the yeast fitness was no more than 0.5. Next, A36G G39C: 0.787; G12C U53A C61U C62A: no more than 0.5; C27U A70G: 0.988. Next, G9U G63A: 0.71; A36G A42U: 0.902; A14G G48A G68A: no more than 0.5. For G18C C31G A36C A45G A65G, the yeast fitness stood at 0.595. C11A C31U U53A: the yeast fitness came out at 0.513. Take C11G U53A C55U G56C: the yeast fitness is no more than 0.5. Next, C29A A42U C46A: 0.619. Next, C29U G44A A57G: 0.623; C5U A45C C62A: 0.701; C11U C31U C60A: no more than 0.5. Next, G18A C31U G58A: 0.643.

Turning to U8G C24G C33U, the yeast fitness is no more than 0.5. For U3G C4G C22U C29U A65G, the yeast fitness is no more than 0.5. Next, A20U A45G C46U C66U A69U: no more than 0.5; C11U U13A U32C C49U: no more than 0.5; C11G C49U C66U: no more than 0.5. For the variant G12A G44C C49G, the yeast fitness came out at 0.799. To C4U C24A A57G A70C belongs no more than 0.5.

C5U C49U U64A: the yeast fitness is no more than 0.5.

Regarding A14C C46U U53A, the yeast fitness was no more than 0.5.

On to C11U A20G A37G U54A U59G, for which the yeast fitness was no more than 0.5.

In the case of G18A U26G A40G U59G C62A, the yeast fitness was no more than 0.5. With C30A C49A C61U, the yeast fitness was no more than 0.5. Take C33G G68A: the yeast fitness turned out to be 0.671.

Take A14G A40U G44A A65U: the yeast fitness was no more than 0.5. With U8C A20G C27U C30U A42G C60A, the yeast fitness is 0.711. To G39C A43U belongs 0.934.

Consider G6C G17A C24A U32C A45C C60A A69U, for which the yeast fitness was no more than 0.5. As for G25C C30G U32G A42C C49U, the yeast fitness amounted to 0.543. Next, C11G C30U C34U: no more than 0.5. To U3C G67C belongs 0.783; to G23C C27G U53C C61A G68A, no more than 0.5; to C31U C33G C61A, 0.65. To C4U U28G G38A A43G C46A C49U belongs 0.608. On to U35C A36U A40U C55U A57C, for which the yeast fitness worked out at 0.865.

In the case of A20U G56A, the yeast fitness turned out to be 0.922. Next, C11G C29A A43C: 0.572.

Regarding U2G A21G A69C, the yeast fitness was 0.501.

Take G50C C61G A70C: the yeast fitness is no more than 0.5. For G9A C30U C34G A40C C49G G68C, the yeast fitness is no more than 0.5.

On to U13A G25A, for which the yeast fitness came out at 1.01. Next, U28C G48A C61G: 0.548. As to C46G G68U, the yeast fitness turned out to be 0.658.

Regarding G12A U19A C24U, the yeast fitness was 0.73. Next, G9C A69U: 0.841; A14U C34G A37C C62U: no more than 0.5. To A40G A45G U53A belongs no more than 0.5. To C11U U32C A40U belongs 0.785; to C30U C31G C66U, 0.512. As to C11A A57G A69G, the yeast fitness is no more than 0.5. Regarding G12C G17A C46G, the yeast fitness is 0.584.

For C33G G41C, the yeast fitness is 0.58.

On to A21G C31G, for which the yeast fitness is 1.05. Consider C27U C29A A36U A40C G52C, for which the yeast fitness was 0.583. On to C4A G12A U16A G51A U54A, for which the yeast fitness came to 0.542. With C11G G17C C29U G51A, the yeast fitness worked out at 0.625. Next, G12A A36G C49G: no more than 0.5. To A42U U47A U53A belongs 0.727; to C62G A65C, 0.6; to U2G U26G, 0.693. Next, C5G G17C A43U: 0.516; U2A C11U G58C: 0.678; U2C A20G C27G A37C G38C A43G C55A: no more than 0.5. Consider G48A A65C, for which the yeast fitness was 0.901.

For the variant U2A C22U A43U, the yeast fitness was 0.533.

Take C11G A20C A42C C49U A57U: the yeast fitness was no more than 0.5.

Take C11U A21C C27U A42G A69C A70G: the yeast fitness was no more than 0.5. To C11A A20G U59G belongs no more than 0.5; to U28G G38A A40G G56A, 0.626. Next, A36U C49U U54C: no more than 0.5; C4A G18C C29A C31A C66U: no more than 0.5; C30U A37C G38A: no more than 0.5. To C11U G44C C62A belongs no more than 0.5. As to U7A A21C C30U A42C G48C, the yeast fitness is no more than 0.5.

Take C5G A45G A69U: the yeast fitness was found to be 0.688. As for G6A C22G G52C G58C A65U, the yeast fitness was no more than 0.5. To C24U C34G A57U C61G belongs no more than 0.5; to C4A C31A A45U, no more than 0.5; to C5A G12A G18A A69C, no more than 0.5. On to C24A U53C, for which the yeast fitness was found to be 0.598. Turning to C66G A70U, the yeast fitness turned out to be 0.724. To U3C C24U U26C G63A A65G belongs no more than 0.5; to C5G C49U C61G, 0.534. Turning to C4A A21U C27A G41C A70G, the yeast fitness was no more than 0.5.

On to A42G A70C, for which the yeast fitness is 0.853. Next, C11U G25A U59G: 0.538; C30U C62U G68C: 0.598; U7G A21C G48C C55U G56A: no more than 0.5. Next, G10A U35A A57C: no more than 0.5; U28A A36G A57U A69U: no more than 0.5. G39C C61U: the yeast fitness came to 0.751.

Consider C4U U7G C34G C55U, for which the yeast fitness amounted to 0.563. To C4A U7A U8G A45C belongs no more than 0.5. Take U2G C46G A65U: the yeast fitness worked out at 0.623.

In the case of C5U A37C U54A, the yeast fitness was no more than 0.5. To C22G G52A U53A belongs no more than 0.5; to U3A A20G G44A C49A U59A, no more than 0.5; to G17A C46U G51C, 0.647. Consider C27U U53A, for which the yeast fitness is 0.628. In the case of A14G G68U, the yeast fitness is 0.826. For C5A C62G, the yeast fitness worked out at 0.778. To A20G C31G C46G G50A belongs no more than 0.5. Take C5G U7C C11G A43G A65U: the yeast fitness was no more than 0.5. To U7A A36U A45G U47A G68A belongs no more than 0.5; to C11A C31A G51C, no more than 0.5; to U19G A20U G58C, 0.716. Take A14C C24U A36G G68C: the yeast fitness is no more than 0.5.

As to U3G A14U, the yeast fitness stood at 0.629. Regarding A36U U54C, the yeast fitness stood at 0.559. To C27G G38C C55U belongs no more than 0.5.

Turning to C5G C11G G12A A37C G50A, the yeast fitness is 0.533. For the variant C11G G12A C27U A43G G67A, the yeast fitness turned out to be 0.606. To U3C U54C belongs 0.873; to U3G U53C A57G C66U A69U, no more than 0.5; to U13C A20C A42U, 0.558. Next, U16A U32G: 0.684.

For the variant C4G G12A C66G, the yeast fitness is 0.503. For the variant U13A A65U A69C, the yeast fitness was no more than 0.5.

A42G G52C G58C: the yeast fitness is no more than 0.5. To C4U A20C C24G G56A C62A belongs no more than 0.5. To U8A C60U belongs 0.551. For the variant G6A U13A C30G C61U, the yeast fitness was 0.601. To C29A C62U U64C belongs 0.554.

In the case of A37G G41A, the yeast fitness was determined as 0.805. Next, C33A A42G: 0.583; C27A A45C G56C C60U G68U: no more than 0.5. In the case of C11A A14G U19G A43C U53A C66U, the yeast fitness stood at 0.601.

A20U A36C C49A C66G: the yeast fitness was no more than 0.5.

In the case of G6A G18C C49A C61G, the yeast fitness is no more than 0.5. Next, U32G C34A A40C C60U: no more than 0.5. Consider C24U A42C C46A U54A, for which the yeast fitness is no more than 0.5. As for G44A C46G G50C U53A, the yeast fitness is no more than 0.5.

As for C4G G23A C29G A37C C61G, the yeast fitness was no more than 0.5. To C5U U7C C30A A42C A65U A69U belongs no more than 0.5. On to C60U A65C, for which the yeast fitness came to 0.764. For the variant C4U C11A C27A C62A, the yeast fitness is no more than 0.5.

Take U16A A20G A21G C34U G44A C61A G67C: the yeast fitness is no more than 0.5. Next, G10C C22U C33U U35C: no more than 0.5. To A21U A40G G67A belongs 0.553. Turning to C11U A45U A57C G58A, the yeast fitness was 0.61.

Turning to A43G A57C C60G, the yeast fitness was no more than 0.5. To A20G G50A A57U belongs 0.542; to G39A G48C, 0.718. As to U2C U35A C55A, the yeast fitness is no more than 0.5.

Take U3A G17A C22U G48A C62A: the yeast fitness was no more than 0.5. To U47C G48C belongs 0.797; to C5U G38A A42G, 0.605; to G18A A21C A43C G48A G52A G63A, no more than 0.5.

C5A C33U U53C: the yeast fitness was no more than 0.5. In the case of C31U A57G, the yeast fitness worked out at 1.06. On to C30U C55G G58C, for which the yeast fitness worked out at 0.526. For the variant G9C C31G A40C G50C C55U C60G A69G, the yeast fitness came to 0.549.

With C11U C29U G67A A70U, the yeast fitness turned out to be 0.578.

For U8C C33G C34G C46U, the yeast fitness was no more than 0.5.

For the variant C31A G38A C46U, the yeast fitness is no more than 0.5. Take A20C C46A G68A: the yeast fitness stood at 0.875. Next, C5G A21G U32C: 0.63; G9A G23A C27A G67C: no more than 0.5; G12A C27U G51C A57U: 0.534. To G52U belongs 0.785. To G6A U32A A45U A69C belongs 0.565; to A15C C29G A40U G52A, no more than 0.5; to G17C U32G C34A A40U A43C, no more than 0.5.
